OX1R antag-1: antagonists of human orexin 1 receptor (OX1R). O43613. OX1R-expressing cells, FRET antagonist read-out. inhibition, % at 6.6 µM. 330,000 compounds, 1.8% hits; in the data active means inhibition mostly above about 38%, no sharp cut-off; inactive means mostly below about 40%
CHO parental Ca: counter-screen: ATP calcium response change in parental CHO cells; parental CHO-K1, ATP-induced calcium, Fluo-8 fluorescence; inhibition, % at 5.6 µM; 330,000 compounds, 0.63% hits; AID 463079;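 active means inhibition above that plate's mean sample inhibition plus 3 SD, cut at about 26% in these data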
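Test system: untransfected parental CHO cell line. Compound: one dose, 5.6 µM nominal. Detection: intracellular calcium via Fluo-8 no-wash fluorescent dye. Measure: % inhibition. Benchmarks: ATP-challenged DMSO wells low, unchallenged DMSO wells high.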
OX1R antag-2: blocks the human orexin 1 receptor. 330,000 compounds, 0.43% hits. CHO/OX1R cells, Fluo-8 calcium fluorescence, orexin A. AID 434989. inhibition, % at 5 µM;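 active means inhibition above its plate's threshold, mean inhibition of all tested compounds on the plate plus 3 SD, cut at about 37% in these data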
GPR7 antag: human neuropeptides B/W receptor 1 antagonism; 290,000 compounds, 1.1% hits; P48145; GPR7-expressing cells, fluorescence antagonist assay; inhibition, % at 4.4 µM; in the data active means inhibition above about 16%, passing the limit was not always enough;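 further: cells stimulated with the agonist NPW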
Target sequence (P48145 whole entry, looked up): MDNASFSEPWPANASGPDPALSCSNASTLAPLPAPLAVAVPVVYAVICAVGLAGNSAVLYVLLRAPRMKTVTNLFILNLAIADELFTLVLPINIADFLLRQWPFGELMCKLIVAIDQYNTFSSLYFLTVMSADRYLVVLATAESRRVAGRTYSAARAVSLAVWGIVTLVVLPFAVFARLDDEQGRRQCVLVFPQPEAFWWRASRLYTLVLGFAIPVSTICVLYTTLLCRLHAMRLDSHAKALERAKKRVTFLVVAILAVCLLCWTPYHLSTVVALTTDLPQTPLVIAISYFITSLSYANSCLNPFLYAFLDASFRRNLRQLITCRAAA
GalR3 antagonist: blocks the human galanin receptor 3 | O60755 | HEK293 GalR3-CNG cAMP membrane potential fluorescence; galR3 body fused to GalR1 C-terminus | inhibition, % at 3 µM | 360,000 compounds, 0.44% hits | AID 651719;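 active means inhibition above the screen-wide average plus 3 SD, cut at about 13% in these data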;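 further: forskolin and galanin both at EC90 stimulate the cells; cAMP rise reported by CNG channel membrane potential dye signal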
Numbers stand for hits; 0 = inactive; - = no result given. A selection: hits, their analogues and other compounds. The true share with any hit is near 3.1%.

SMILES	OX1R antag-1	CHO parental Ca	OX1R antag-2	GPR7 antag	GalR3 antagonist
Cc1c(NC(=O)CN2C(=O)c3cccc4cccc2c34)c(=O)n(-c2ccccc2)n1C	76	0	0	0	0
O=C1COc2ccc(C(=O)COC(=O)CCCOc3ccccc3)cc2N1	-	-	-	-	0
Cc1n[nH]c(=O)c2c(NC(=O)CSc3nncs3)oc(C)c12	48	0	0	-	0
O=C(Nc1ccc(F)cc1)c1nn(-c2ccccc2)c(=O)cc1Cl	-	-	-	46	0
CCn1c(SCC(=O)NC2CCCc3ccccc32)nnc1-c1ccncc1 (centres undefined)	0	0	0	0	0
O=C(Nc1ccc2c(c1)[C@@H]1C[C@@H](CC(=O)N3CCOCC3)O[C@@H](CO)[C@@H]1O2)NC1CCCC1	-	-	-	-	0
COc1cc(OC)cc(C(=O)NCc2ccc3c(c2)cc(C)n3C)c1	0	0	0	0	0
Cc1ccc(S(=O)(=O)N(C)c2ccc(C(=O)NCC(c3cccs3)N3CCOCC3)cc2)cc1 (centres undefined)	0	0	0	0	0
Cc1nc2ccccc2n1-c1ccccc1	0	0	0	0	0
C=CCn1c(=O)c(C(=O)Nc2ncccc2C)c(O)c2ccccc21	-	-	-	-	0
O=C(Nc1ccccc1)c1nc[nH]c1C(=O)NCCNC(=O)c1[nH]cnc1C(=O)Nc1ccccc1	65.3	0	0	-	0
COC(=O)[C@]12C[C@H](CC(=O)N3CCCCC3)C(=O)N(Cc3ccccc3)C1=C[C@H](C(C)(C)C)O[C@@H]2C	-	-	-	-	0
COc1ccccc1NC(=O)c1cc2c(CO)cnc(C)c2oc1=Nc1cc(OC)c(OC)c(OC)c1	0	0	0	0	0
FC(F)(F)c1cccc(NC(=S)NCc2ccc(Cl)cc2)c1	0	0	0	28.4	0
CC(=O)Nc1ccc(Sc2ncccc2C(=O)Nc2cc(Cl)cc(Cl)c2)cn1	0	0	0	0	0
Oc1ccc2ccccc2c1CN1CCCC1	0	0	0	0	0
O=[n+]1cc(-c2ccccc2)n([O-])c2c1CCCCC2	0	0	0	0	0
O=C1c2c(O)ccc(O)c2C(=O)c2c(NCCNCCO)ccc(NCCNCCO)c21	65	0	0	-	0
O=[N+]([O-])c1ccc(Cl)c(S(=O)(=O)/N=C(/c2ccccc2)N2CCOCC2)c1	51.3	0	0	0	0
Cc1ccc2nc(SCC(=O)NC3CCCc4ccccc43)[nH]c2c1 (centres undefined)	73.0	0	0	0	0
Cc1c(O)ccc(C(=O)COc2ccccc2F)c1O	37.1	0	0	0	0
CCOc1ccc(CC(=O)Nc2sc(Cc3ccccc3)c(C)c2C(N)=O)cc1OCC	57	0	0	0	0
COc1ccc(-c2ccccc2)cc1NC(=O)C1(C)CCN1C(=O)C(C)C (centres undefined)	-	-	-	-	0
O=C(O)c1cccc(N2C(=O)c3ccc4c5c(ccc(c35)C2=O)C(=O)N(c2cccc(C(=O)O)c2)C4=O)c1	74.1	0	0	0	0
COc1ccc(S(=O)(=O)Nc2ccc(O)c3ccccc23)cc1	43	0	0	0	0
SMILES	OX1R antag-1	CHO parental Ca	OX1R antag-2	GPR7 antag	GalR3 antagonist
COc1ccc(CNC(=O)Nc2ccc(C)cc2)cc1	0	37.2	0	0	0
N#Cc1ccc(-c2ccc(OCC(=O)Nc3cccnc3)cc2)cc1	-	-	-	0	0
Clc1cccc2c1Sc1ccccc1CC2N1CCNCC1 (centres undefined)	0	0	0	58	0
O=c1[nH]c(/C=C\c2cccnc2)c([N+](=O)[O-])c(=O)[nH]1	54	0	0	0	0
O=[N+]([O-])c1ccc(Sc2nccn2Cc2ccccc2)c([N+](=O)[O-])c1	38	0	0	0	0
Cc1noc(C)c1COC(=O)c1ccc(F)c(S(=O)(=O)N2CCCCC2)c1	0	0	0	0	0
CC(=O)c1ccc2c3c(cccc13)C(=O)N(c1c(C)nn(C)c1C)C2=O	67	0	0	0	0
COc1ccc(N=C2C(=O)N3CCCc4cccc2c43)cc1	65.7	0	0	0	0
COc1ccc(S(=O)(=O)N2CCOC2CNC(=O)C(=O)NCCc2c[nH]c3ccccc23)cc1C (centres undefined)	55.4	0	0	0	-
COc1ccc(Br)cc1CNC(=O)c1ccc2c(c1)N(C)CCS2	57	0	0	0	-
Cc1ccc(NC(=O)c2cccc3cccnc23)cc1	0	0	0	0	0
